Measured values from different studies.
Each line is one published result; the experiments were not run side by side.
Organism: Staphylococcus aureus
Read-out: microbial growth

CC(=O)Nc1c2sscc-2[nH]c1=O
MIC (MRSA; drug-resistant strain): 2.5 µM

COc1cccc(-c2nc3ccccc3[nH]2)c1
MIC (broth dilution; ATCC43300 MRSA; drug-resistant strain): 512 µg/mL

O=C(CCCCC1CCCCC1)NP(=O)(O)O
MIC (ATCC33591 MRSA; drug-resistant strain): > 200 µg/mL

Fc1ccc(-c2nc3ccccc3[nH]2)cc1
MIC (broth dilution; ATCC43300 MRSA; drug-resistant strain): 512 µg/mL

Cc1ccc2[nH]c3c(c2c1)CCCC3NCCc1ccc(Br)cc1 (stereo not shown)
MIC (broth dilution; VISA): 4 µg/mL

COC(=O)c1cc(-c2cccc(NC(=O)Nc3ccccc3C)c2)on1
MIC (broth dilution; ATCC29213): > 64 µg/mL

COC(=O)c1cc(Oc2ccc(NC(=O)Nc3ccc(Cl)c(C(F)(F)F)c3)cc2)ccn1
MIC (NCTC8325): 3 µM

COC(=O)c1cc(-c2cccc(NC(=O)Nc3c(C)cccc3C)c2)on1
MIC (broth dilution; ATCC29213): > 64 µg/mL

CC(C)C[C@H](NC(=O)[C@@H](NC(=O)N[C@H](C(=O)O)C(C)C)[C@@H]1CCNC(=N)N1)C(=O)NCCCN[C@H](C(=O)O)[C@H](O[C@@H]1O[C@H](CN)[C@@H](O)[C@H]1O)[C@H]1O[C@@H](n2ccc(=O)[nH]c2=O)[C@H](O)[C@@H]1O
MIC (NEWMAN): > 80 µg/mL

Cc1ccc2nc(-c3ccc([N+](=O)[O-])cc3)[nH]c2c1
MIC (broth dilution; ATCC43300 MRSA; drug-resistant strain): 256 µg/mL

O=C(CCCCCCCCCCOc1ccccc1)CP(=O)(O)O
MIC (ATCC33591 MRSA; drug-resistant strain): 100 µg/mL

COc1ccc(-c2nc3ccccc3[nH]2)cc1OC
MIC (broth dilution; ATCC43300 MRSA; drug-resistant strain): 256 µg/mL

COC(=O)c1cc(-c2cccc(NC(=O)Nc3ccc(Cl)cc3Cl)c2)on1
MIC (broth dilution; ATCC29213): > 64 µg/mL

CN[C@H](CC(C)C)C(=O)N[C@H]1C(=O)N[C@@H](CC(N)=O)C(=O)N[C@H]2C(=O)N[C@H]3C(=O)N[C@H](C(=O)N[C@H](C(=O)O)c4cc(O)cc(O)c4-c4cc3ccc4O)[C@H](O)c3ccc(c(Cl)c3)Oc3cc2cc(c3O[C@@H]2O[C@H](CO)[C@@H](O)[C@H](O)[C@H]2O[C@H]2C[C@](C)(N)[C@H](O)[C@H](C)O2)Oc2ccc(cc2Cl)[C@H]1O
MIC (broth dilution; ATCC29213): 1 µg/mL

CC1(C)CC[C@]2(C(=O)O)CC[C@]3(C)C(=CC[C@@H]4[C@@]5(C)CC[C@H](O)C(C)(C)[C@@H]5CC[C@]43C)[C@@H]2C1
MIC (252): 256 µg/mL

CN[C@H](CC(C)C)C(=O)N[C@H]1C(=O)N[C@@H](CC(N)=O)C(=O)N[C@H]2C(=O)N[C@H]3C(=O)N[C@H](C(=O)N[C@H](C(=O)O)c4cc(O)cc(O)c4-c4cc3ccc4O)[C@H](O)c3ccc(c(Cl)c3)Oc3cc2cc(c3O[C@@H]2O[C@H](CO)[C@@H](O)[C@H](O)[C@H]2O[C@H]2C[C@](C)(N)[C@H](O)[C@H](C)O2)Oc2ccc(cc2Cl)[C@H]1O
MIC (ATCC33592; drug-resistant strain): 0.39 µg/mL

C=CCn1c(-c2ccc([N+](=O)[O-])cc2)nc2ccccc21
MIC (broth dilution; ATCC43300 MRSA; drug-resistant strain): 64 µg/mL

COC(=O)c1cc(-c2cccc(NC(=O)Nc3ccc(F)c(F)c3)c2)on1
MIC (broth dilution; ATCC29213): > 64 µg/mL

Cc1cc(Cl)ccc1-c1ccc(/C=C2\SC(=S)N(CC(=O)O)C2=O)o1
MIC (broth dilution; MRSA USA300; drug-resistant strain): 8 to 64 µg/mL
